For 25 compounds, logD, IC50 and Ki results are on record in ChEMBL document CHEMBL3124793, “Discovery of spirofused piperazine and diazepane amides as selective histamine-3 antagonists with in vivo efficacy in a mouse model of cognition” (J Med Chem, 2014).

The nature of data set [1]: Octanol-water partition coefficient, log D of the compound by shake flask HPLC analysis. The class given is physicochemical. In a few lines:
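logD between octanol and water by shake-flask with HPLC analysis.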

Data set [2] has as its target T1, Histamine H3 receptor (Homo sapiens, UniProt Q9Y5N1). The data set can be described thus: Antagonist activity at human histamine H3 receptor long form expressed in CHOK1 cells assessed as inhibition of R-alpha-methylhistamine-induced [35S]GTPgammaS binding after 3 hrs by scintillation proximity assay. The class given is functional, cell-based, CHO-K1. In a few lines: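 Membranes from CHO-K1 cells stably expressing human H3R long form (445 aa) incubated 3 h with test compound, 25 nM R-α-methylhistamine, 10 μM GDP, 0.2 nM [35S]GTPγS and WGA PVT SPA beads; bead-bound [35S]GTPγS counted by scintillation. Average of n > 2, standard error <20%.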
In general terms: GTPγS is a poorly hydrolysed GTP analogue; its binding reports G protein activation.

In data set [3] the target is T1, Histamine H3 receptor. Nature of the data set: Displacement of [3H]-N-alpha-methylhistamine from human histamine H3 receptor expressed in CHOK1 cells after 1.5 hrs by scintillation proximity assay. It counts as cell-based, CHO-K1. In a few lines: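 Human H3R-CHO-K1 membranes incubated 1.5 h with test compound and [3H]-N-α-methylhistamine in SPA format; nonspecific binding defined with 10 μM imetit; bead-bound radioligand counted. Average of n > 2, standard error <50%.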
On the technique in general: Loss of bound radioactivity is the signal in a displacement assay; it reports binding, not function.

Data set [4] concerns the target Voltage-gated inwardly rectifying potassium channel KCNH2 (Homo sapiens, UniProt Q12809). Nature of the data set: Inhibition of human ERG expressed in CHOK1 cells by electrophysiological analysis.

Where only a bound is given, the exact number is not on record here.

T1 sequence (Q9Y5N1 whole entry): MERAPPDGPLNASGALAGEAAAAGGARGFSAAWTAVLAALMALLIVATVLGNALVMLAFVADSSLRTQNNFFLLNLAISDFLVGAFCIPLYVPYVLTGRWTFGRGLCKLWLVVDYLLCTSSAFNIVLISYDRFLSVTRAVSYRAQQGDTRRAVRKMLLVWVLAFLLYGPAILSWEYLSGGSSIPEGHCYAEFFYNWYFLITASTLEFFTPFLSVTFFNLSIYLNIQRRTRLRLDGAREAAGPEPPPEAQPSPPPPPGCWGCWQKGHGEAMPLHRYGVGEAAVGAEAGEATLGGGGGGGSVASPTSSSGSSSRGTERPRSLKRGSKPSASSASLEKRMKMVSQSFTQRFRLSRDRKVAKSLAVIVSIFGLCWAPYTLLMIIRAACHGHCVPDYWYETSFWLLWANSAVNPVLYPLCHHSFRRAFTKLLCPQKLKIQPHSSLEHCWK
Chain of Voltage-gated inwardly rectifying potassium channel KCNH2 (Q12809 whole entry): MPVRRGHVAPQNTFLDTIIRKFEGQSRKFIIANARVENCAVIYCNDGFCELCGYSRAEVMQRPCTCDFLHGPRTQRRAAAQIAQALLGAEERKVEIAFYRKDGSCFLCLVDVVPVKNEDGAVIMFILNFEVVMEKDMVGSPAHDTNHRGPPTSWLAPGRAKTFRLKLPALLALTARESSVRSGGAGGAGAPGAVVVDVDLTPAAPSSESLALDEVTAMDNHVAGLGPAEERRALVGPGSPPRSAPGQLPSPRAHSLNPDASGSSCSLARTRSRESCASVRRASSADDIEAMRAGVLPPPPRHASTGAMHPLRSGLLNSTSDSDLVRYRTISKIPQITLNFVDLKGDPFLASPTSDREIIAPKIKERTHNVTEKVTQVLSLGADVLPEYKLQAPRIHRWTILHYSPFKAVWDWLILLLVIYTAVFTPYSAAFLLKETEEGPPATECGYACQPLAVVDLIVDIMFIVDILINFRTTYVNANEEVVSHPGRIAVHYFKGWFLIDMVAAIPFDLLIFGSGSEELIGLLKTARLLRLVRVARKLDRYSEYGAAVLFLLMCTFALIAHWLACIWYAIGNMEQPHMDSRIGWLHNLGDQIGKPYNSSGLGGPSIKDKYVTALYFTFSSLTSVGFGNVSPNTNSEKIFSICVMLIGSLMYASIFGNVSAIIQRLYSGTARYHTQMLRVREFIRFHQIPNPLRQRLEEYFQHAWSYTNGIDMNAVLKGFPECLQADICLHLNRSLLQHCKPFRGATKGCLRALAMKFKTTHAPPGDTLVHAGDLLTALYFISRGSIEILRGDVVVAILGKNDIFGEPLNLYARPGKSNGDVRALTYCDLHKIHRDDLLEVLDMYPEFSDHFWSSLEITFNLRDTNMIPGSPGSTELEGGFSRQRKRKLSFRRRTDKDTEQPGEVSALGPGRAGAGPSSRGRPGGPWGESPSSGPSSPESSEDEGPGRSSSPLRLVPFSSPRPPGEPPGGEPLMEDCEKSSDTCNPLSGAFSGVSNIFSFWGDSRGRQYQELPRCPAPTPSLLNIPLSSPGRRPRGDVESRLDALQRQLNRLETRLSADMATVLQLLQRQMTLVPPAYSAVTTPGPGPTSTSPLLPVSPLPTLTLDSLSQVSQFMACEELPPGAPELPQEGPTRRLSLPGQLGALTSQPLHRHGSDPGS

Turning to `O=C(C1CC12CCN(C1CCOCC1)CC2)N1CCCN(C2CCC2)CC1` (racemic), in data set [1], the logD (usually lipophilicity at a set pH, counting ionised and neutral species) worked out at 0.18. Besides, the IC50 (in general, the concentration that gives 50% inhibition) on Histamine H3 receptor [2] is 17 nM. On Histamine H3 receptor [3], the Ki (in general, a measure of affinity in units of concentration, obtained from inhibition or displacement) came to 3 nM.
For `CC(C)N1CCN(C(=O)[C@@H]2CC23CCN(C2CCOCC2)CC3)CC1` the same measures were -0.35, 87 nM and 16 nM.
In data set [1], `O=C(C1CC12CCN(c1ccncc1)CC2)N1CCN(C2CCCCC2)CC1` (racemic) yielded a logD of 1.09. For the same compound, the IC50 on Histamine H3 receptor [2] worked out at 83 nM. Moreover, the affinity on Histamine H3 receptor [3], expressed as Ki, was 55 nM.
For the compound `CC(C)N1CCN(C(=O)N2CC3(CCN(C4CCOCC4)CC3)C2)CC1`, the IC50 at Histamine H3 receptor [2] stood at 900 nM. On Histamine H3 receptor [3], this compound had a Ki of 97 nM.
As for `CC(C)N1CCCN(C(=O)C2CC3(CCN(C(=O)c4ccccc4)CC3)C2)CC1`, the logD in data set [1] was 1.63. Moreover, the IC50 in data set [4] is more than 33000 nM; at Histamine H3 receptor [2], 12 nM.
As to `CC(C)N1CCC2(CC1)CC2C(=O)N1CCN(C2CCCCC2)CC1` (racemic), in data set [1], the logD amounted to 0.74. For the same compound, the IC50 at Histamine H3 receptor [2] worked out at 19 nM. Moreover, the Ki on Histamine H3 receptor [3] stood at 47 nM.
Compound `O=C(c1ccccc1)N1CCC2(CCCN(C(=O)N3CCCN(C4CCC4)CC3)C2)CC1` had a logD in data set [1] of 1.62. For the same compound, the IC50 on Histamine H3 receptor [2] came out at 18 nM.
Turning to `O=C(c1ccccc1)N1CCC2(CC1)CCN(C(=O)C1CCN(C3CCC3)CC1)C2`, the half-inhibitory concentration (IC50) at Histamine H3 receptor [2] is 340 nM.
In data set [1], `O=C(C1CC12CCN(Cc1ccccc1)CC2)N1CCN(C2CCCCC2)CC1` (racemic) displayed a logD of 2.81. At Histamine H3 receptor [3], this compound registered a Ki of 103 nM.
On to `O=C(N1CCN(C2CCC2)CC1)N1CCC2(CCN(S(=O)(=O)c3ccccc3)CC2)C1`, for which the logD in data set [1] is 2.27. The IC50 on Histamine H3 receptor [2] is 21 nM.
As to `O=C(C1CC12CCN(C1CCOCC1)CC2)N1CCN(C2CCCCCC2)CC1` (racemic), on Histamine H3 receptor [3], the affinity, expressed as Ki, was 65 nM.
`O=C(N1CCCN(C2CCC2)CC1)N1CCC2(CCCN(C3CCOCC3)C2)C1` (stereo unspecified) yielded a log distribution coefficient (logD) in data set [1] of 0.23. Moreover, the 50% inhibitory concentration (IC50) in data set [4] is more than 33000 nM; at Histamine H3 receptor [2], 4.4 nM.
As for `O=C(c1ccccc1)N1CCCC2(CCN(C(=O)N3CCCN(C4CCC4)CC3)C2)C1` (stereo unspecified), the logD in data set [1] turned out to be 1.01. Further, the half-inhibitory concentration (IC50) on Histamine H3 receptor [2] was 4 nM.
`O=C(C1CC12CCN(CCc1ccccc1)CC2)N1CCN(C2CCCCC2)CC1` (racemic): the IC50 at Histamine H3 receptor [2] is 16 nM. This compound also gave a Ki at Histamine H3 receptor [3] of 21 nM.
Consider `O=C(C1CC2(CCN(C3CCOCC3)CC2)C1)N1CCN(C2CCCCC2)CC1`, for which, in data set [1], the pH-dependent lipophilicity (logD) is 0.75. In addition, on Histamine H3 receptor [2], the IC50 worked out at 1.6 nM.
`CN1CCN(C(=O)C2CC23CCN(C2CCOCC2)CC3)CC1` (racemic): the IC50 on Histamine H3 receptor [2] was found to be 1100 nM. The compound further gave an inhibition constant (Ki) at Histamine H3 receptor [3] of 1300 nM.
In turn, `O=C(C1CC2(CCN(c3ccccc3)CC2)C1)N1CCN(C2CCC2)CC1` showed a logD in data set [1] of 3.25. Also, the IC50 is more than 33000 nM in data set [4] and 66 nM at Histamine H3 receptor [2].
Compound `O=C(C1CC12CCN(C1CCOCC1)CC2)N1CCN(c2ccncc2)CC1` (racemic) registered a logD in data set [1] of -1.09. Moreover, the Ki on Histamine H3 receptor [3] is 8.4 nM.
Turning to `O=C(C1CC12CCN(c1ccccc1)CC2)N1CCN(C2CCCCC2)CC1` (racemic), in data set [1], the pH-dependent lipophilicity (logD) came to 3.63. Also, on Histamine H3 receptor [3], the Ki was 1670 nM.
In data set [1], `O=C(C1CC12CCN(C1CCOCC1)CC2)N1CCN(C2CCCCC2)CC1` (racemic) came in with a logD of 0.74. In addition, the IC50 on Histamine H3 receptor [2] came to 12 nM. The Ki at Histamine H3 receptor [3] worked out at 26 nM.
With `O=C(C1CC2(CCN(C3CCOCC3)CC2)C1)N1CCN2CCCCC2C1` (stereo unspecified), the logD in data set [1] was -0.46. Moreover, the IC50 at Histamine H3 receptor [2] came out at 6.3 nM.
As to `CC(C)N1CCCN(C(=O)C2CC3(CCN(C4CCOCC4)CC3)C2)CC1`, the logD in data set [1] was -1.78. Also, the IC50 at Histamine H3 receptor [2] is 14 nM.
In the case of `O=C(c1ccccc1)N1CCC2(CC1)CC(C(=O)N1CCN(C3CCC3)CC1)C2`, in data set [1], the logD came out at 2.09. The same compound returned a 50% inhibitory concentration (IC50) in data set [4] of more than 33000 nM.
Take `O=C(C1CC2(CCN(C3CCOCC3)CC2)C1)N1CCCN(C2CCC2)CC1`: in data set [1], the logD was -0.89. For the same compound, on Histamine H3 receptor [2], the IC50 came to 0.8 nM.
In the case of `O=C(C1CC12CCN(C1CCC1)CC2)N1CCN(C2CCOCC2)CC1` (racemic), the concentration for half-maximal inhibition (IC50) at Histamine H3 receptor [2] turned out to be 66 nM. In addition, the Ki on Histamine H3 receptor [3] was 67 nM.
